The source of these data is ChEMBL document CHEMBL4715843, “NO-releasing STAT3 inhibitors suppress BRAF-mutant melanoma growth” (Eur J Med Chem, 2020).

Activity calls are given as the source filed them. The calls are words filed in the database; no cut-off is given here.

In one experiment the test system is UO-31. The experiment can be described thus: Anticancer activity against human UO-31 cells assessed as cell growth inhibition at 10 uM measured after 48 hrs by SRB assay relative to control. In kind it is functional. Conditions: read-out: GI. In a few lines: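 NCI 60-cell-line screen. Cells in RPMI with 5% FBS were plated at 5,000–40,000 cells/well by doubling time and preincubated 24 h at 37 °C. Compound was added at a single 10 µM for 48 h, then cells were fixed with cold TCA (10% final) and stained with 0.4% SRB. Absorbance at 515 nm gave percent growth versus untreated control and time-zero cells.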
Background: The SRB assay estimates cell density from bound dye.

In experiment [1] the target is T1, Signal transducer and activator of transcription 3 (Homo sapiens, UniProt P40763). In words: Inhibition of STAT3 phosphorylation at S727 residues in human A-375 cells at 10 to 25 uM after 12 hrs by Western blotting analysis. The note with it: dose 10-25 µM. In kind it is cell-based. In a few lines:
(§1)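 Cells lysed in M-PER after 12 h drug exposure (overnight per text); 60 µg total protein run on 10% SDS-PAGE, transferred to PVDF, probed overnight at 4 °C with phospho-specific antibodies. Panel lines (U87-MG, MDA-MB-468, MIA PaCa-2, NCI-H157, A549) given 25 µM; A375 given 0, 5, 10, 25 µM. Actin and/or vinculin loading controls.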

Experiment [2] deals with Signal transducer and activator of transcription 3 (Mus musculus) (UniProt P42227). The experiment can be described thus: Inhibition of EGF-induced STAT3 phosphorylation in MEF assessed as reduction in STAT3 nuclear translocation preincubated overnight followed by EGF stimulation and measured after 30 mins by DAPI staining based immunofluorescence assay. Conditions: dose 5-50 µM. The procedure, abridged: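 MEF cells (2000/well) were allowed to adhere for 24 h, then held overnight in serum-free medium with inhibitor doses. They were stimulated with full RPMI containing 100 nM EGF for 30 min, then fixed in 4% paraformaldehyde and permeabilized. Cells were immunostained for STAT3 (Alexa Fluor 488) with DAPI nuclear counterstain and nuclear STAT3 was quantified by imaging; three independent experiments.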

Experiment [3] has as its target T1, Signal transducer and activator of transcription 3. In words: Inhibition of STAT3 in human SB-590885-resistant 451Lu cells assessed as reduction in STAT3 transcriptional activity measured after 12 hrs by Dual-luciferase reporter gene assay. The procedure, abridged:
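Cells co-transfected with inducible STAT3-responsive firefly luciferase and constitutive Renilla luciferase constructs (40:1) using Lipofectamine 3000. After 48 h, dose series in DMSO vehicle applied for 12 h, followed by dual-luciferase readout. Firefly signal normalized to Renilla and compared with untreated cells. Run in triplicate; IC50 taken from dose–response curves.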
(In general: In a reporter assay the amount or activity of a reporter protein is the signal.)

Experiment [4] in a line: Antiproliferative activity against human SB-590885-sensitive MEL1617 cells assessed as reduction in cell viability measured after 48 hrs by MTS assay. Conditions: MEL1617, 48 h. In kind it is functional, cell-based. In a few lines: (§2)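 Melanoma lines were grown in RPMI-1640 with Glutamax at 37 °C and 5% CO2. The resistant 451 Lu-R and MEL 1617-R sublines were maintained with 1 µM PLX4720. Cells were incubated with vehicle or inhibitor over a dose range, and viability was read by MTS assay in triplicate.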

The target of experiment [5] is T1, Signal transducer and activator of transcription 3. In words: Inhibition of STAT3 phosphorylation at Y705 residues in human U-87 MG cells at 25 uM after 12 hrs by Western blotting analysis. In kind it is cell-based. In a few lines: as §1
For experiment [6] the target is unchanged. The experiment can be described thus: Inhibition of STAT3 phosphorylation at Y705 residues in human MIA PaCa-2 cells at 25 uM after 12 hrs by Western blotting analysis. The format is cell-based. In a few lines:
as §1
For orientation: A western blot detects proteins with antibodies after separation by electrophoresis.

Experiment [7] has the same target. In words: Inhibition of STAT3 phosphorylation at Y705 residues in human A-375 cells at 5 to 10 uM after 12 hrs by Western blotting analysis. The format is cell-based. Conditions: dose 5-10 µM. The procedure, abridged: as §1
For experiment [8] the target is unchanged. The experiment can be described thus: Inhibition of STAT3 phosphorylation at S727 residues in human U-87 MG cells at 25 uM after 12 hrs by Western blotting analysis. In kind it is cell-based. In a few lines:
as §1

The target is the same in experiment [9]. The experiment can be described thus: Inhibition of STAT3 phosphorylation at S727 residues in human MDA-MB-468 cells at 25 uM after 12 hrs by Western blotting analysis. The format is cell-based. The procedure, abridged:
as §1

The target is the same in experiment [10]. The experiment can be described thus: Inhibition of STAT3 phosphorylation at S727 residues in human A-375 cells at 5 to 10 uM after 12 hrs by Western blotting analysis. The note with it: dose 5-10 µM. The format is cell-based. In a few lines: as §1
In experiment [11] the target is Tyrosine-protein kinase JAK2 (Homo sapiens) (UniProt O60674). In words: Inhibition of JAK2 phosphorylation in human MDA-MB-468 cells at 25 uM after 12 hrs by Western blotting analysis. In kind it is cell-based. The procedure, abridged: as §1
Experiment [12] shares this target. The experiment can be described thus: Inhibition of JAK2 phosphorylation in human MIA PaCa-2 cells at 25 uM after 12 hrs by Western blotting analysis. In kind it is cell-based. In a few lines: as §1
The target is the same in experiment [13]. In words: Inhibition of JAK2 phosphorylation in human NCI-H157 cells at 25 uM after 12 hrs by Western blotting analysis. In kind it is cell-based. In a few lines:
as §1

For experiment [14] the target is unchanged. The experiment can be described thus: Inhibition of JAK2 phosphorylation in human A549 cells at 25 uM after 12 hrs by Western blotting analysis. In kind it is cell-based. The procedure, abridged:
as §1

For experiment [15], the target named is Proto-oncogene tyrosine-protein kinase Src (Homo sapiens) (UniProt P12931). The experiment can be described thus: Inhibition of SRC phosphorylation in human U-87 MG cells at 25 uM after 12 hrs by Western blotting analysis. The format is cell-based. The procedure, abridged:
as §1

Experiment [16] shares this target. The experiment can be described thus: Inhibition of SRC phosphorylation in human NCI-H157 cells at 25 uM after 12 hrs by Western blotting analysis. In kind it is cell-based. The procedure, abridged:
as §1

For experiment [17] the target is unchanged. In words: Inhibition of SRC phosphorylation in human A549 cells at 25 uM after 12 hrs by Western blotting analysis. The format is cell-based. In a few lines: as §1
Another experiment deals with U-87 MG. In words: Antiproliferative activity against human U-87 MG cells measured after 48 hrs by MTS assay. The format is functional, cell-based. The note with it: U-87MG ATCC. In a few lines:
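Cells were exposed to a dose range of inhibitor for 48 h, and viability was read by MTS assay in triplicate. GI50 was taken as the concentration giving 50% growth inhibition, averaged from three independent experiments. A375 was cultured in RPMI-1640 with Glutamax. A549 and NCI-H157 were kept in RPMI-1640, and MIA PaCa-2 and U87-MG in DMEM.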

The subject of another experiment is MDA-MB-468. In words: Antiproliferative activity against human MDA-MB-468 cells measured after 48 hrs by MTS assay. The format is functional, cell-based.
Experiment [18] deals with 451Lu. In words: Antiproliferative activity against human SB-590885-sensitive 451Lu cells assessed as reduction in cell viability measured after 48 hrs by MTS assay. In kind it is functional. The procedure, abridged:
as §2

The test system of the next experiment is A-375. The experiment can be described thus: Induction of ROS generation in human A-375 cells incubated for 18 hrs by DCFH-DA dye based flow cytometry. The format is functional, cell-based. Conditions: dose 10-25 µM. The procedure, abridged:
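A375 cells (1×10^6) were treated with DMSO, 10 or 25 µM for 18 h in full RPMI, then trypsinized and washed. They were loaded with 10 µM DCFH-DA (final) for 30 min at 37 °C in the dark. DCF fluorescence was read by flow cytometry (488 nm excitation, 535 nm filter).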

The subject of experiment [19] is 451Lu. The experiment can be described thus: Antiproliferative activity against human SB-590885-resistant 451Lu cells assessed as reduction in cell viability measured after 48 hrs by MTS assay. The format is functional. In a few lines: as §2
The test system of another experiment is MEL1617. The experiment can be described thus: Antiproliferative activity against human SB-590885-resistant MEL1617 cells assessed as reduction in cell viability measured after 48 hrs by MTS assay. The format is functional, cell-based. The procedure, abridged: as §2
The subject of experiment [20] is 451Lu. In words: Induction of apoptosis in human SB-590885-resistant 451Lu cells assessed as increase in cleaved PARP expression measured after 12 hrs by Western blot analysis. In kind it is functional. The procedure, abridged: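 Sensitive and resistant 451 Lu cells were exposed to a dose range for 12 h before lysis. PARP, cleaved PARP and caspase-7 were detected by western blot against a vinculin loading control; repeated twice.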

Proto-oncogene tyrosine-protein kinase Src (Homo sapiens), sequence (P12931 2-536 limits assumed): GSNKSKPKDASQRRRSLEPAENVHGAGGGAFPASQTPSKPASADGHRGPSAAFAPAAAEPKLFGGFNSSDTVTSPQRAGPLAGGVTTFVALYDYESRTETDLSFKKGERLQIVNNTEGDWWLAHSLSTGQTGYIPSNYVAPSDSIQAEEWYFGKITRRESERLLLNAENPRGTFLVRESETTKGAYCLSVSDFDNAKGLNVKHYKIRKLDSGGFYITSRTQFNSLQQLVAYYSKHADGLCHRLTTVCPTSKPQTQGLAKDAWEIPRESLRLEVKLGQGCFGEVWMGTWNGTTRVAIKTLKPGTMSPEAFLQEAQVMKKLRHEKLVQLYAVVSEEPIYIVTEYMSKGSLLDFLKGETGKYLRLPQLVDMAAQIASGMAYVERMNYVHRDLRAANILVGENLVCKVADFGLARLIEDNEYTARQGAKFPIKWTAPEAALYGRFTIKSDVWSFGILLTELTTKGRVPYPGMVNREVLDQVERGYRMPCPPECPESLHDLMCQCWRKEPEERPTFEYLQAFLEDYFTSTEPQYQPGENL
Tyrosine-protein kinase JAK2 (Homo sapiens), sequence (O60674 whole entry): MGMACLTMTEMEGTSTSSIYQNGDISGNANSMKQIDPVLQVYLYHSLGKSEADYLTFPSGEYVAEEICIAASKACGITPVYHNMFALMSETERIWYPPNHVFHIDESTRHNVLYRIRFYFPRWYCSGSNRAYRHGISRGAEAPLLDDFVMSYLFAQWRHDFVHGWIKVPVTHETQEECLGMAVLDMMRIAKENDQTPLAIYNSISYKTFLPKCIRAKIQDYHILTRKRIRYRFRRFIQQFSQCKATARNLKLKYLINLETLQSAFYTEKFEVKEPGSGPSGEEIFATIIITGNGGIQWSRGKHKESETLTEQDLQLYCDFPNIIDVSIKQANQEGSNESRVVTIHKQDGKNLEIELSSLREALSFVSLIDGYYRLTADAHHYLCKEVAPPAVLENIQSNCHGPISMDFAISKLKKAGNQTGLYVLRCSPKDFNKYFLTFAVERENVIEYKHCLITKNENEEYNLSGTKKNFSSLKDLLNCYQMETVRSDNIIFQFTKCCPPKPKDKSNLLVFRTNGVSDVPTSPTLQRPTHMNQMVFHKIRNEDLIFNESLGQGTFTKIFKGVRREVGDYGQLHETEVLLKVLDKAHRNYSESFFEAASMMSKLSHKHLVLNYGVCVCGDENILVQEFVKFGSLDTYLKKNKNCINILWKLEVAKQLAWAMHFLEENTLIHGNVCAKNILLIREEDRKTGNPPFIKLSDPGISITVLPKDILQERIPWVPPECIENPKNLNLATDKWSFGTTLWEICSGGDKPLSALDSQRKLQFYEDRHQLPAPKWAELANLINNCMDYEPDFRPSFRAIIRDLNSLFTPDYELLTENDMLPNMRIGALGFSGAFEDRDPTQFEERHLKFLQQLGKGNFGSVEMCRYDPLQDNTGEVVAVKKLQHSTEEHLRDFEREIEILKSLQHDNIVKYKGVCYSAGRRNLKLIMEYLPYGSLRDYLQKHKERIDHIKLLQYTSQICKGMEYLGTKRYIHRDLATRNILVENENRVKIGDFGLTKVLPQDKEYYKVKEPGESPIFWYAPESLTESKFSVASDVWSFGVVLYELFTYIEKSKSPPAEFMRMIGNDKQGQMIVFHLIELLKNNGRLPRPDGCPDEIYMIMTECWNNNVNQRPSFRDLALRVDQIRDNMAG
T1 sequence (P40763 whole entry): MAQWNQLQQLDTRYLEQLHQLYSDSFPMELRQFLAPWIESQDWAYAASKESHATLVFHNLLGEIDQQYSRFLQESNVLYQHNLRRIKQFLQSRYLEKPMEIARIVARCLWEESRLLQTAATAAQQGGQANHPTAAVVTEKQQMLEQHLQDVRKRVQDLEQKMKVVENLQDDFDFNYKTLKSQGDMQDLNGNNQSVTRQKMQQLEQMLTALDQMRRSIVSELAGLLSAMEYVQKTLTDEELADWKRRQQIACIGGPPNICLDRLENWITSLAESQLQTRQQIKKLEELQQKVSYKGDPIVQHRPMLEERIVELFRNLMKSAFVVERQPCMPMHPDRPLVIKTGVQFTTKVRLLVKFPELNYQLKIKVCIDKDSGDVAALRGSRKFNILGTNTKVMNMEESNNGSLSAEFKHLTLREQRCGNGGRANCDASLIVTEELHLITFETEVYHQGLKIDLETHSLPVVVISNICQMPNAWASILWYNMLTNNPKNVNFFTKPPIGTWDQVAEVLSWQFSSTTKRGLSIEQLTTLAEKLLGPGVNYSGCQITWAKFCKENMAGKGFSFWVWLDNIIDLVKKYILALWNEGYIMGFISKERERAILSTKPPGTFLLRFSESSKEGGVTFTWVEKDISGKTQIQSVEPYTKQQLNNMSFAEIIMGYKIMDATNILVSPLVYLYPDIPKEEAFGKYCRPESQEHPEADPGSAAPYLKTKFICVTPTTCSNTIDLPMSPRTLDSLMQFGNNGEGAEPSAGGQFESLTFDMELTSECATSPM
Signal transducer and activator of transcription 3 (Mus musculus), sequence (P42227 whole entry): as the sequence (P40763 whole entry) above, with E760D counted along it

What is called IC50 is the concentration at which inhibition is half-maximal. For the molecule `C=CCn1c(SCC(=O)Nc2ccc(/C(C)=N\O)cc2)nnc1-c1cc(-c2ccc(Cl)cc2)nc2ccccc12`, the inhibition of growth at 10 µM in the experiment on UO-31 worked out at 100%. For the same molecule, the inhibition entry in experiment [1] is “Active”. For the same molecule, the inhibition entry in experiment [2] is “Dose-dependent effect”. In addition, the IC50 in [3] was found to be 17 µM; in [4], 46.1 µM.

Regarding `C=CCn1c(SCC(=O)Nc2ccc(/C(C)=N\O)cc2)nnc1-c1cc(-c2ccccc2)nc2ccccc12`, the inhibition result in experiment [5], in experiment [6], in [7], in experiment [8], in experiment [9] and in [10] was “Active” each time. For the same molecule, the inhibition entry in [11], in [12], in [13], in experiment [14], in [15] and in experiment [16] was “inactive” each time. Further, the inhibition entry in experiment [17] was “inactive”. The outcome in the experiment with U-87 MG and with MDA-MB-468 was Active. In addition, the Activity result in the experiment on 451Lu [18], in the experiment with A-375, in the experiment with 451Lu [19], in the experiment on MEL1617 and in the experiment on 451Lu [20] was “Dose-dependent effect” in each case. For the same molecule, the IC50 came out at 4.7 µM in experiment [3] and 8.4 µM in experiment [4].
